From the array DNA melting data of Ke et al. (doi:10.1101/2024.01.08.574731)

How the values were obtained:
[1] = folding enthalpy; higher = less favourable; fluorescence melt of hairpins on a sequencing array, two-state fit; conditions: sodium 0.088 M
Procedure, shortened: (§1)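 Folding enthalpy and melting temperature were estimated with bootstrapped two-state fits and combined across four replicates by inverse-variance weighting, with fitted temperatures raised by 9.35 °C to match UV melts. The data were Cy3 fluorescence of library hairpins, with annealed Cy3 and quencher oligos, on a sequenced MiSeq flow cell in 50 mM Na-HEPES pH 8.0, 25 mM NaCl, imaged in 2.5 °C steps up to 60 °C and normalised to pre-quench Cy3 and control constructs.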

[2] = melting temperature; fluorescence melt of hairpins on a sequencing array, two-state fit, raised by 9.35 °C to match UV melts; conditions: sodium 0.088 M
Procedure, shortened: as §1

Sequence | folding enthalpy [1] [kcal/mol] | Tm [2] [°C]
GCCCCTCGAAAGAGCGGC (((.(((....))).))) | -33 | 49.8
GCCCCTGCGAAAGCAGGC (((..(((....)))))) | -4.68 | 42.4
GCCCCTGGAAACAAGGGC ((((.((....)).)))) | -28.8 | 46.1
GCCCCTGGAAACAGGAGC ((.((((....)))).)) | -30.6 | 47.5
GCCCGACGAAAGTCGGC (((.(((....)))))) | -8.71 | 61.4
GCCCGCGAAAGCGACGGC ((((((....)))..))) | -22.3 | 54.9
GCCCGCGAAAGCGCCGGC ((((((....)))..))) | -17.5 | 52.3
GCCCGCGAAAGCGTTGGC ((((((....)))..))) | -23.2 | 56.2
GCCCGGCCGAAAGGCGGC (((..(((....)))))) | -13.2 | 57.6
GCCCGGCGAAAGCAGTGC ((.(.((....)).).)) | -18.2 | 40.5
GCCCGGCGAAAGCATGGC (((..((....))..))) | -19 | 56
GCCCGGCGAAAGCCCGGC (((.(((....))).))) | -17.1 | 60.5
GCCCGGCGAAAGCCGGC (((.(((....)))))) | -6.9 | 65.7
GCCCGGCGAAAGCTGTGC ((.(.((....)).).)) | -19.7 | 40.9
GCCCGGCGAAAGCTTGGC (((..((....))..))) | -18.8 | 52.4
GCCCGGGGAAACCCGGAC (.(((((....))))).) | -13.4 | 51.3
GCCCGGGGAAACCTGGGC ((((.((....)).)))) | -52.3 | 62.3
GCCCGTCGAAAGACAGGC (((.(((....))).))) | -39 | 55.3
GCCCTAGCGAAAGCTGGC (((..(((....)))))) | -13.7 | 48

Sequence | folding enthalpy [1] [kcal/mol] | Tm [2] [°C]
GCCCTAGGAAACTAAGGC (((.(((....))).))) | -21.1 | 34
GCCCTCCGAAAGGATGGC (((.(((....))).))) | -37.5 | 55
GCCCTCGGAAACAAGGGC (((((.(....).))))) | -35.8 | 49.6
GCCCTGACGAAAGTCGGC (((..(((....)))))) | -13.6 | 48.9
GCCCTGCGAAAGCATTGC ((..(((....)))..)) | -8.56 | 29.3
GCCCTGCGAAAGCCAGGC (((..((....))..))) | -15.7 | 53
GCCCTGCGAAAGCCGCGC ((.(.((....)).).)) | -10.3 | 34.9
GCCCTGCGAAAGCGTGGC (((..((....))..))) | -21.1 | 55.6
GCCCTTCGAAAGAAAGGC (((.(((....))).))) | -28.5 | 45.1
GCCCTTGAAAAAGGGC ((((((....)))))) | -36 | 68
GCCGAAGAAATTCGGC ((((((....)))))) | -33.9 | 67.4
GCCGAAGCGAAAGCTGGC (((..(((....)))))) | -31.6 | 57.1
GCCGAATCGAAAGATGGC (((..(((....)))))) | -26.3 | 46.2
GCCGACGAAAGTCGTGGC ((((((....)))..))) | -16.3 | 57
GCCGACGGAAACATCGGC (((((.(....).))))) | -38.6 | 53
GCCGACGGAAACGTTGGC (((.(((....))).))) | -45.5 | 63.9
GCCGAGCGAAAGCCCCGC ((.(.((....)).).)) | -12.1 | 32.2
GCCGAGCGAAAGCTGGGC (((.(((....))).))) | -30 | 68
